Laboratory results reported in ChEMBL document CHEMBL1833804, “Discovery of N-(3-(1-methyl-1,2,3,6-tetrahydropyridin-4-yl)-1H-indol-6-yl) thiophene-2-carboximidamide as a selective inhibitor of human neuronal nitric oxide synthase (nNOS) for the treatment of pain” (J Med Chem, 2011).
The source made the active and inactive calls. No cut-off for these calls is given here.

Columns and labels:
Homo sapiens = organism: Homo sapiens; experiment: Antimigraine activity in migraine patients relative to placebo treated control; assay type: functional
Gerbillinae = experiment: Neuroprotective activity in gerbil cerebral ischemia model; assay type: functional
Cytochrome P450 2D6 = Cytochrome P450 2D6 (Homo sapiens, UniProt P10635); experiment: Inhibition of CYP2D6 using AMMC as substrate; assay type: ADME
Chain of Cytochrome P450 2D6 (P10635 whole entry): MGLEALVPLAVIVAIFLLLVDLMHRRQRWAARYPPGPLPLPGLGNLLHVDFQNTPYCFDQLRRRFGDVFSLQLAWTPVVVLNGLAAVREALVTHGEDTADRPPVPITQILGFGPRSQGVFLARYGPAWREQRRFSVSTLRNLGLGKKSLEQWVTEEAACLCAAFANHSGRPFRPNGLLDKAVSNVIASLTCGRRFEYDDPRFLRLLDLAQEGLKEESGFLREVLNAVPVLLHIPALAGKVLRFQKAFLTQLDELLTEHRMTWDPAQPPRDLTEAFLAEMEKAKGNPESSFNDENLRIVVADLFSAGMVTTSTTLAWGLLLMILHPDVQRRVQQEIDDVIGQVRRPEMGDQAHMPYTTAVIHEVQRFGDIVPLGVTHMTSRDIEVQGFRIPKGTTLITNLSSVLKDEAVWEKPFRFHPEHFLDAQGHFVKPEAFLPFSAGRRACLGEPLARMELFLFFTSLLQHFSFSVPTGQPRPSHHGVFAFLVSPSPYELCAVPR
Method in brief: (§1)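 Insect-cell microsomes expressing single human CYP isozymes, incubated at 37 °C with an NADPH regenerating system (NADP+, glucose-6-phosphate, G6P dehydrogenase, MgCl2) and an isozyme-specific fluorogenic substrate. Formation of the fluorescent metabolite was measured with and without test compound across 0.0457–100 μM. An enzyme-selective inhibitor served as positive control. Duplicate determinations, IC50 reported.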

[1] = target: T1, Nitric oxide synthase 3 (Homo sapiens) (UniProt P29474); experiment: Inhibition of eNOS in human arteries precontracted with U46619 assessed as inhibition of acteylcholine-induced vasorelaxation at 1 to 100 uM after 50 mins
T1 sequence (whole entry): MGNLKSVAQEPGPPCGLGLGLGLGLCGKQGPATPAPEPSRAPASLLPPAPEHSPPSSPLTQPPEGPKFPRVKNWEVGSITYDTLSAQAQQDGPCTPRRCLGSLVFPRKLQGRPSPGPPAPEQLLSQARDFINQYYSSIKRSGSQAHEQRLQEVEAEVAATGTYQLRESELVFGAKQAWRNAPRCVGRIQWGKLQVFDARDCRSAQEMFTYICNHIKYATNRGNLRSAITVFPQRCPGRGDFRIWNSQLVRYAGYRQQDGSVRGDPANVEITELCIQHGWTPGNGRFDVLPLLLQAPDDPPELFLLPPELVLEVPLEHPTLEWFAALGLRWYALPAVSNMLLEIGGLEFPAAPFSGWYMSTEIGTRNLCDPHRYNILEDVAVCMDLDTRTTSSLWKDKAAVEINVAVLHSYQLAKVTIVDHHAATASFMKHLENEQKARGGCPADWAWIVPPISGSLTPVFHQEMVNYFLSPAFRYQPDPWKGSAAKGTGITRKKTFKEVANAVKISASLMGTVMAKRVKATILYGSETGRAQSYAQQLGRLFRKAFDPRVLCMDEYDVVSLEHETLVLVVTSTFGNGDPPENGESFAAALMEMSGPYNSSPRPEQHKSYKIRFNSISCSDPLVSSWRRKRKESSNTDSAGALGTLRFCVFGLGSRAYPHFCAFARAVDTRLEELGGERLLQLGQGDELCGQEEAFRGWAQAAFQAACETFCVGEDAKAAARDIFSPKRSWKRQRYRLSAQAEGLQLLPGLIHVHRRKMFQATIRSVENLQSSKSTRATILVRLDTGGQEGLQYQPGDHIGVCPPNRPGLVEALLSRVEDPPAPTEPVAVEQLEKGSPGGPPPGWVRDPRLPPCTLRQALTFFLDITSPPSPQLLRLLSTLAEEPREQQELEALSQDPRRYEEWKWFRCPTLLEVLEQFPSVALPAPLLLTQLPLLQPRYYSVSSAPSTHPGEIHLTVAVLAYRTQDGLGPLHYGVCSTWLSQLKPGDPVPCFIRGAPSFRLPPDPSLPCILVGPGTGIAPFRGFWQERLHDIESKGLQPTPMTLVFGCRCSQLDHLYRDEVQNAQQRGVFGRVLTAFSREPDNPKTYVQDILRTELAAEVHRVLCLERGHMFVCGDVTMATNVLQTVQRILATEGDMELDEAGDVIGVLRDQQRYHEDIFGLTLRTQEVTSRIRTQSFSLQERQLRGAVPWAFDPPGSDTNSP
Method in brief: (§2)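 Human resistance artery rings of about 2 mm from surgical explants, wire-mounted in myograph baths of Krebs-bicarbonate PSS gassed with 95% O2/5% CO2 at 37 °C. Rings equilibrated at least 30 min with washes every 15 min, then standardised. Isometric tension recorded during ACh relaxation (10^-10 to 10^-5 M).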

Rattus norvegicus [2] = experiment: Analgesic activity in rat SNL model assessed as reversal of thermal hyperalgesia at 60 mg/kg, ip administered as single dose measured at 90 mins; assay type: functional; conditions: route intraperitoneal
Method in brief: (§3)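 Rat Chung model: L5 and L6 spinal nerves tightly ligated with 4-0 silk distal to the DRG under halothane anaesthesia, animals recovered in individual cages. Single intraperitoneal dose, 10 or 60 mg/kg. Read-out was paw withdrawal latency to radiant heat, expressed as percent reversal of thermal hyperalgesia over time after dosing.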

Cytochrome P450 1A2 = target: T2, Cytochrome P450 1A2 (Homo sapiens, UniProt P05177); experiment: Inhibition of CYP1A2 using CEC as substrate; assay type: ADME; method in brief: as §1
T2 sequence (P05177 whole entry): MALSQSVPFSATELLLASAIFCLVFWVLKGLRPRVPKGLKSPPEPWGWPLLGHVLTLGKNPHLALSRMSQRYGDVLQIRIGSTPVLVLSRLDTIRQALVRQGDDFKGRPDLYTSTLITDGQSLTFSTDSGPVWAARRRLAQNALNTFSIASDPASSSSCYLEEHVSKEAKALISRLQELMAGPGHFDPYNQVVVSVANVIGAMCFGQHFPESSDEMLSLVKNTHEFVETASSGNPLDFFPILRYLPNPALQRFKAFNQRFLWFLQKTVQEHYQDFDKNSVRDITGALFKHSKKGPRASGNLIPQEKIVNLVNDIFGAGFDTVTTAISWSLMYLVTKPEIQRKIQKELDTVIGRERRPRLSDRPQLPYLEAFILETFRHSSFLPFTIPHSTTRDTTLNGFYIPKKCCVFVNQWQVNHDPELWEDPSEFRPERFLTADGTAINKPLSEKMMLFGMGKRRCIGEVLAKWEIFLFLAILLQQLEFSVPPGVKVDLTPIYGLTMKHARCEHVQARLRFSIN

Nitric oxide synthase 1 = Nitric oxide synthase 1 (Homo sapiens, UniProt P29475); experiment: Inhibition of human recombinant nNOS expressed in Sf9 cells assessed as inhibition of conversion of [3H]-L-arginine to [3H]-L-citrulline after 45 mins by liquid scintillation counting
Chain of Nitric oxide synthase 1 (P29475 whole entry): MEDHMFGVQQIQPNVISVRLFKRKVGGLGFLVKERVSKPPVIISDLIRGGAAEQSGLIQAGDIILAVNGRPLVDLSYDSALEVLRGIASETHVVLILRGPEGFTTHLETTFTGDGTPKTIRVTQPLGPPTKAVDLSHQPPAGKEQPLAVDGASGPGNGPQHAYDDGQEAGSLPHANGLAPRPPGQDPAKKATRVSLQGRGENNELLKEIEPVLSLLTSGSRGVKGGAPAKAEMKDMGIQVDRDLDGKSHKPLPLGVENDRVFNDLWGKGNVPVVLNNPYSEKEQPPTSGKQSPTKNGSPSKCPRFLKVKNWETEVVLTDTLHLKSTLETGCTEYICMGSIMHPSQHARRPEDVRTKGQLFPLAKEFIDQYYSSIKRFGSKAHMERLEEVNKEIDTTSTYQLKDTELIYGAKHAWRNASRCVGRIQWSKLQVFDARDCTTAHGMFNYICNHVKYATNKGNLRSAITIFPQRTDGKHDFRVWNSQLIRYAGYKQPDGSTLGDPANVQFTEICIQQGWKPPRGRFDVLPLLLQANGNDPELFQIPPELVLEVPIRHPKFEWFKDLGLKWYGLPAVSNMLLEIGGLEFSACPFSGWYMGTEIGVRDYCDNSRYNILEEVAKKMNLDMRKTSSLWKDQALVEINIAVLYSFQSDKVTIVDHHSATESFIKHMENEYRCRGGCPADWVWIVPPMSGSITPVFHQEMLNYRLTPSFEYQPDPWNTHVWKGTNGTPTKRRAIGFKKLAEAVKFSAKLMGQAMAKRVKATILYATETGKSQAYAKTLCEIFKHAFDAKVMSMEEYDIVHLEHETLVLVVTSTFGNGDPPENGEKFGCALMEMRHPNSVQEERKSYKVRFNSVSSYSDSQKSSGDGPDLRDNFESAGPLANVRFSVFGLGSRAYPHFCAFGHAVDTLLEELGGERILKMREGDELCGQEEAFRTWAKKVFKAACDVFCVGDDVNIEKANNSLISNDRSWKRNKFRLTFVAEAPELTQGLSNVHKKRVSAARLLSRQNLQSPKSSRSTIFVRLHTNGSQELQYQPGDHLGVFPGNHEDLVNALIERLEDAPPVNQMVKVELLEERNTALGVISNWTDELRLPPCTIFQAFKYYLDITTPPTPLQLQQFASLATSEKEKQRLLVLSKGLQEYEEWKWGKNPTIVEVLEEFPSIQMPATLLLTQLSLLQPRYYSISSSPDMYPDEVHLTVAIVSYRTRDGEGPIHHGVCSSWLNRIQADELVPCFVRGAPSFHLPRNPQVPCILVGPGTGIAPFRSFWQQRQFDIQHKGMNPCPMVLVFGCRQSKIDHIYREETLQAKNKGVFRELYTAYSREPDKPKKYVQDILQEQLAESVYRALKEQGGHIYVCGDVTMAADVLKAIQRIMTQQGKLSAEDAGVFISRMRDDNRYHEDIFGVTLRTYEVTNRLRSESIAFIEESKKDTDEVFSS
Method in brief: (§4)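 Recombinant human eNOS or nNOS from baculovirus-infected Sf9 cells in 40 mM HEPES pH 7.4 with 2.4 mM CaCl2, 1 mM MgCl2, 1 mg/mL BSA, 1 mM EDTA, 1 mM DTT, 1 μM FMN, 1 μM FAD, 10 μM BH4, 1 mM NADPH and 1.2 μM CaM. Compound preincubated 15 min at RT, then [3H]-L-arginine conversion ran 45 min at 37 °C. Stopped with pH 5.5 HEPES/EGTA/EDTA buffer. [3H]-citrulline separated on Dowex and counted by scintillation. Duplicates.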

Cytochrome P450 2C9 = Cytochrome P450 2C9 (Homo sapiens, UniProt P11712); experiment: Inhibition of CYP2C9 using MFC as substrate; assay type: ADME; method in brief: as §1
Chain of Cytochrome P450 2C9 (P11712 whole entry): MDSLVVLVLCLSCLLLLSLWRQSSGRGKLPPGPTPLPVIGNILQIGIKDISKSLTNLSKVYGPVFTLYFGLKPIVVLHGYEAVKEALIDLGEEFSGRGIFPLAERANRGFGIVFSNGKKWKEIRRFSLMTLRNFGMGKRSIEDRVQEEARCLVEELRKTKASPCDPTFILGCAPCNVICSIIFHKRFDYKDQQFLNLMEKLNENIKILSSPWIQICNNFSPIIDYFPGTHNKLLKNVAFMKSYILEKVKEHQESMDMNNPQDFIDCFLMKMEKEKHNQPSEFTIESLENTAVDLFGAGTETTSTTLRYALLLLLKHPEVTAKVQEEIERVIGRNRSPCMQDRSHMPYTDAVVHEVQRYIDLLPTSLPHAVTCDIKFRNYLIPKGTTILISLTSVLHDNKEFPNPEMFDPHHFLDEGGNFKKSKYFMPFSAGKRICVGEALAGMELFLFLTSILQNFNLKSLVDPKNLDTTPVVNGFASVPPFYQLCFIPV

Nitric oxide synthase 3 = target: T3, Nitric oxide synthase 3 (Homo sapiens, UniProt P29474); experiment: Inhibition of human recombinant eNOS expressed in Sf9 cells assessed as inhibition of conversion of [3H]-L-arginine to [3H]-L-citrulline after 45 mins by liquid scintillation counting; method in brief: as §4
T3 sequence (P29474 whole entry): T1 sequence (whole entry)

[3] = target: Nitric oxide sythases; iNOS & nNOS (Homo sapiens) (UniProt P29475+P35228); experiment: Selectivity ratio of IC50 for human recombinant iNOS to IC50 for human recombinant nNOS
Chain of Nitric oxide sythases; iNOS & nNOS (Homo sapiens) (P29475 whole entry, looked up): as the sequence (P29475 whole entry) above
Chain of Nitric oxide sythases; iNOS & nNOS (Homo sapiens) (P35228 whole entry, looked up): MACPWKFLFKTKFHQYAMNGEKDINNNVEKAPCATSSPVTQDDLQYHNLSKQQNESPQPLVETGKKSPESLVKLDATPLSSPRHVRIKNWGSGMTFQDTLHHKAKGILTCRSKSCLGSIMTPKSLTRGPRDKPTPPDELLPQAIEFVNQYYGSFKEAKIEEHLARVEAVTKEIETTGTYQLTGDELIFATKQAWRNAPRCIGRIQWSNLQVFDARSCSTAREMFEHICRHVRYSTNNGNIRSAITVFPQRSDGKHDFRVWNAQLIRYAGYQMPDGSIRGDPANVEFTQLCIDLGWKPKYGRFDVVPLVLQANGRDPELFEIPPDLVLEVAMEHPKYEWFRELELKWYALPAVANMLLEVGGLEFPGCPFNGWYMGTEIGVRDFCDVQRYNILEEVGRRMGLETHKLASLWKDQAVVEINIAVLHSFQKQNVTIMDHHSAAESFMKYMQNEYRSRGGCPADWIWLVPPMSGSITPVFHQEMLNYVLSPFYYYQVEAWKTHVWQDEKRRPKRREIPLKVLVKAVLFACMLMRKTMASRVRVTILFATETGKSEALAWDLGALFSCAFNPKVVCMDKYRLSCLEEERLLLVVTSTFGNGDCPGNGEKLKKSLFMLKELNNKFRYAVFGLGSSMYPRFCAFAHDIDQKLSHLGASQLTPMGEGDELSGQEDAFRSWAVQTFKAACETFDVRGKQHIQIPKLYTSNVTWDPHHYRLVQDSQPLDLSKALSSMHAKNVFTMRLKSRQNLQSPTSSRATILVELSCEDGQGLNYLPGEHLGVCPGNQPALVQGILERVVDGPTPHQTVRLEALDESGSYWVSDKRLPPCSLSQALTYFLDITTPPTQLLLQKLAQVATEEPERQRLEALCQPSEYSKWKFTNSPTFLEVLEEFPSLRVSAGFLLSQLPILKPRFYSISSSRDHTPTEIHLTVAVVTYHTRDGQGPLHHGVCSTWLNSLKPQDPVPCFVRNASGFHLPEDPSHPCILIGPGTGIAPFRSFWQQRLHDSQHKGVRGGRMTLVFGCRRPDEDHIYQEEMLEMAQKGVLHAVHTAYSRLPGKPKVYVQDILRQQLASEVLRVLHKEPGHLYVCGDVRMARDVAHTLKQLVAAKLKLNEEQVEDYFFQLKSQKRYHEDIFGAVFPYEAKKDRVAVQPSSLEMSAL
Method in brief: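 Recombinant human nNOS and iNOS were expressed in baculovirus-infected Sf9 cells, and the assay measured [³H]-L-arginine to [³H]-L-citrulline conversion. nNOS buffer: 40 mM HEPES pH 7.4 with CaCl₂, MgCl₂, BSA, 1 mM NADPH and 1.2 μM CaM. iNOS buffer: 100 mM HEPES pH 7.4 with 120 μM NADPH and 100 nM CaM. Compound was preincubated 15 min at RT, then reacted 45 min at 37 °C. Citrulline was separated on DOWEX and counted by scintillation, in duplicate. The ratio is IC50 iNOS/IC50 nNOS.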

[4] = target: T1, Nitric oxide synthase 3 (Homo sapiens); experiment: Inhibition of eNOS in human arteries precontracted with U46619 assessed as inhibition of acteylcholine-induced vasorelaxation at 1 to 100 uM after 50 mins in the presence of 1 mM L-arginine; method in brief: as §2
Cytochrome P450 2C19 = Cytochrome P450 2C19 (Homo sapiens, UniProt P33261); experiment: Inhibition of CYP2C19 using CEC as substrate; assay type: ADME; method in brief: as §1
Chain of Cytochrome P450 2C19 (P33261 whole entry): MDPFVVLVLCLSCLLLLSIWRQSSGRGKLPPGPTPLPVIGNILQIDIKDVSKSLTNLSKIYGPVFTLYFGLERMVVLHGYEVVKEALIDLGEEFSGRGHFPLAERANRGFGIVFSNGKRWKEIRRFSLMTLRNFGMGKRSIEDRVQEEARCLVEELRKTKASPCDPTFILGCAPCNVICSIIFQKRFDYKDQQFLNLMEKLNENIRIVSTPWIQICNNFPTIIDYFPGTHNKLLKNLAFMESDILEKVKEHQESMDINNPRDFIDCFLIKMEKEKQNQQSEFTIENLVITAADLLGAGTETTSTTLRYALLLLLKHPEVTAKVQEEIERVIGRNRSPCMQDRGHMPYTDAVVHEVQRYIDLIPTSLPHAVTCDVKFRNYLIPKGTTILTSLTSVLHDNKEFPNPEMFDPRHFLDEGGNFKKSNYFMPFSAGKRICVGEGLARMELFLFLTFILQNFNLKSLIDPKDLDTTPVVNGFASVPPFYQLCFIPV

[5] = target: Nitric oxide synthase, inducible (Homo sapiens, UniProt P35228); experiment: Inhibition of human recombinant iNOS expressed in Sf9 cells assessed as inhibition of conversion of [3H]-L-arginine to [3H]-L-citrulline after 45 mins by liquid scintillation counting
Chain of Nitric oxide synthase, inducible (P35228 whole entry): as the sequence (P35228 whole entry, looked up) above
Method in brief: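 Recombinant human iNOS from baculovirus-infected Sf9 cells in 100 mM HEPES pH 7.4 with 1 mM CaCl2, 1 mM EDTA, 1 mM DTT, 1 μM FMN, 1 μM FAD, 10 μM BH4, 120 μM NADPH and 100 nM CaM. Compound preincubated 15 min at RT, then 45 min at 37 °C. [3H]-citrulline from [3H]-L-arginine separated on Dowex and counted by scintillation. Duplicates.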

Cytochrome P450 3A4 [6] = target: T4, Cytochrome P450 3A4 (Homo sapiens, UniProt P08684); experiment: Inhibition of CYP3A4 using BFC as substrate; assay type: ADME; method in brief: as §1
T4 sequence (P08684 whole entry): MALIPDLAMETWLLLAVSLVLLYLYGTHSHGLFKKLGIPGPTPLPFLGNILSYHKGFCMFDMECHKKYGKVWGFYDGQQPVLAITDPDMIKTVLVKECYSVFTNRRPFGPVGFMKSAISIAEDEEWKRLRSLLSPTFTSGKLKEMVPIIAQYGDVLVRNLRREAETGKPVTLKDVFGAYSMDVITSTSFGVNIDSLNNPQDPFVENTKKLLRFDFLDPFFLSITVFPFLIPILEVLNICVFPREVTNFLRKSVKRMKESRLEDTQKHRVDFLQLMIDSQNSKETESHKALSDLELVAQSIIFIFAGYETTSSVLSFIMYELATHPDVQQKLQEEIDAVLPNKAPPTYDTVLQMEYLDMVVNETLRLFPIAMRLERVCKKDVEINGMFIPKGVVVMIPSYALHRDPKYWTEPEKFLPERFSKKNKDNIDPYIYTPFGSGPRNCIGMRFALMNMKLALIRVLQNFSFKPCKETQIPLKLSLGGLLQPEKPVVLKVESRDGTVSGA

Rattus norvegicus [7] = experiment: Analgesic activity in ip dosed rat spinal nerve ligation model assessed as reversal of thermal hyperalgesia measured after 60 to 120 mins; assay type: functional, organism-based; method in brief: as §3
Cytochrome P450 3A4 [8] = target: T4, Cytochrome P450 3A4; experiment: Inhibition of CYP3A4 using BQ as substrate; assay type: ADME; method in brief: as §1
[9] = target: T1, Nitric oxide synthase 3 (Homo sapiens); experiment: Inhibition of eNOS in human arteries precontracted with U46619 assessed as inhibition of acteylcholine-induced vasorelaxation at 100 uM after 50 mins in the presence of 1 mM L-arginine; method in brief: as §2
[10] = target: T1, Nitric oxide synthase 3 (Homo sapiens); experiment: Inhibition of eNOS in human arteries precontracted with U46619 assessed as inhibition of acteylcholine-induced vasorelaxation after 50 mins; method in brief: as §2

| Compound | IC50 (Nitric oxide synthase 1) | IC50 (Nitric oxide synthase 3) | Ratio IC50 [3] | IC50 [5] | other results |
| --- | --- | --- | --- | --- | --- |
| CNC(=N)NCCC[C@H](N)C(=O)O.Cl.Cl | – | – | – | – | Activity (Homo sapiens): 67% |
| O=[N+]([O-])c1cccc2cn[nH]c12 [7-NITROINDAZOLE] | – | – | – | – | Activity (Gerbillinae): 22% |
| FC(F)(F)c1ccccc1-n1ccnc1 | – | – | – | – | Activity (Gerbillinae): 8% |
| CN1CC=C(c2c[nH]c3cc(NC(=N)c4cccs4)ccc23)CC1.Cl.Cl | 800 nM | 26.5 µM | 15 | 12.3 µM | IC50 (Cytochrome P450 2D6): 63.2 µM; inhibition [1]: inactive; Activity (Rattus norvegicus [2]): 67%; IC50 (Cytochrome P450 1A2; read-out: IC50): > 100 µM; IC50 (Cytochrome P450 2C9; read-out: IC50): 72.7 µM; inhibition [4]: inactive; IC50 (Cytochrome P450 2C19): 40.1 µM; IC50 (Cytochrome P450 3A4 [6]): 74.8 µM; Activity (Rattus norvegicus [7]): Dose-dependent effect; IC50 (Cytochrome P450 3A4 [8]): > 100 µM |
| N=C(Nc1ccc2c(C3CN4CCC3CC4)c[nH]c2c1)c1cccs1 (single isomer, unassigned; enantiomer 2) | – | – | 309 | – | – |
| Cl.Cl.N=C(Nc1ccc2c(C3CN4CCC3CC4)c[nH]c2c1)c1cccs1 (single isomer, unassigned; enantiomer 2) | 450 nM | 40.6 µM | – | 139 µM | IC50 (Cytochrome P450 2D6): > 100 µM; IC50 (Cytochrome P450 1A2): Not Active; IC50 (Cytochrome P450 2C9): Not Active; IC50 (Cytochrome P450 2C19): 49.6 µM; IC50 (Cytochrome P450 3A4 [6]): 100 µM; IC50 (Cytochrome P450 3A4 [8]): > 100 µM |
| N=C(Nc1ccc2c(C3CN4CCC3CC4)c[nH]c2c1)c1cccs1 (racemic) [listing 1 of 2 here] | – | – | 15 | – | – |
| N=C(Nc1ccc(CCNCc2cccc(Cl)c2)cc1)c1cccs1 | – | – | – | – | Activity (Gerbillinae): 44% |
| N=C(Nc1ccc2c(C3=CN4CCC3CC4)c[nH]c2c1)c1cccs1 | 1500 nM | – | 6 | 8.4 µM | – |
| N=C(Nc1ccc2c(C3CN4CCC3CC4)c[nH]c2c1)c1cccs1 (single isomer, unassigned; enantiomer 1) [listing 1 of 2 here] | 530 nM | 23.3 µM | – | 52.1 µM | – |
| COC(=O)[C@@H](N)CCCNC(=N)N[N+](=O)[O-] | 690 nM | 0.68 µM | 1.2 | 0.83 µM | inhibition [9]: inactive; inhibition [10]: Dose-dependent effect |
| N=C(Nc1ccc2c(C3CN4CCC3CC4)c[nH]c2c1)c1cccs1 (single isomer, unassigned; enantiomer 1) [listing 2 of 2 here] | – | – | 98 | – | – |
| CN1CCC(c2c[nH]c3cc(NC(=N)c4cccs4)ccc23)CC1 | 120 nM | 10.7 µM | 78 | – | – |
| CN1CCC[C@@H]1CCn1ccc2ccc(/N=C(\N)c3cccs3)cc21 | – | – | 225 | – | – |
| N=C(Nc1ccc2c(C3CN4CCC3CC4)c[nH]c2c1)c1cccs1 (racemic) [listing 2 of 2 here] | 1230 nM | 33.3 µM | – | 18.4 µM | – |
| CN1CCC(c2c[nH]c3cc(NC(=N)c4cccs4)ccc23)C1 (stereo unspecified) | – | – | 13 | 2.6 µM | – |
